Tests used:
[1] = target: T1, Delta-type opioid receptor (Rattus norvegicus, UniProt P33533); experiment: Tested for binding activity against delta1 opioid receptor using [3H]DPDPE ligand
[2] = target: Kappa-type opioid receptor (Cavia porcellus, UniProt P41144); experiment: Tested for binding activity against kappa opioid receptor using [3H]U-69593 ligand
In short: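 Guinea pig brain membranes; competition of test ligand against the tritiated radioligand selective for each site: [3H]DPDPE (δ1), [3H]U69593 (κ), [3H]DAMGO (μ). Ki values derived from the competition curves.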

[3] = target: Delta-type opioid receptor (Mus musculus) (UniProt P32300); details: 100 nM
[4] = target: Mu-type opioid receptor (Cavia porcellus) (UniProt P97266); details: 100 nM
[5] = target: Kappa-type opioid receptor (Cavia porcellus) (UniProt P41144); details: 100 nM
[6] = species on record: Mus musculus; experiment: Antagonism of antinociceptive effect of mu receptor selective agonist morphine in mice (control); type: functional
In short: (§1)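 Mouse tail-flick assay; agonist given icv without antagonist pretreatment, timed so its peak effect fell at the centre of the observation period. Control ED50 derived, expressed as nmol/mouse for DPDPE and DSLET and as µmol/kg for morphine and U50488.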

[7] = species on record: Mus musculus; experiment: Antagonism of antinociceptive effect of delta 2 selective agonist DSLET in mice (control); type: functional; in short: as §1
[8] = tested on: Mus musculus; experiment: Antagonism of antinociceptive effect of delta 2 selective agonist DSLET in mice, icv (treated); type: functional; details: central
[9] = target: T1, Delta-type opioid receptor; experiment: Tested for binding activity against delta opioid receptor using [3H]naltridole ligand
[10] = species on record: Mus musculus; experiment: Antagonism of antinociceptive effect of delta 1 selective agonist DPDPE in mice (control); type: functional; in short: as §1
[11] = target: Kappa-type opioid receptor (Cavia porcellus) (UniProt P41144); details: 100 nM; remark: listed apart in the source
[12] = tested on: Mus musculus; experiment: Antagonism of antinociceptive effect of mu receptor selective agonist morphine in mice, icv (treated); type: functional; details: central
In short: (§2)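 Mice received 2 nmol antagonist icv, timed with the icv agonist so the antagonist peak (20 min) coincided with the centre of the tail-flick observation period. Treated ED50 is in nmol/mouse for DPDPE and DSLET and in µmol/kg for morphine and U50488. ED50 ratio is treated over control.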

[13] = tested on: Mus musculus; experiment: Antagonism of antinociceptive effect of kappa receptor selective agonist U-50,488 in mice, icv (treated); type: functional; details: central; in short: as §2
[14] = tested on: Mus musculus; experiment: Antagonism of antinociceptive effect of delta 1 selective agonist DPDPE in mice, icv (treated); type: functional; details: central
[15] = species on record: Mus musculus; experiment: Antagonism of antinociceptive effect of kappa receptor selective agonist U-50,488 in mice (control); type: functional; in short: as §1

Kappa-type opioid receptor, sequence (P41144 whole entry): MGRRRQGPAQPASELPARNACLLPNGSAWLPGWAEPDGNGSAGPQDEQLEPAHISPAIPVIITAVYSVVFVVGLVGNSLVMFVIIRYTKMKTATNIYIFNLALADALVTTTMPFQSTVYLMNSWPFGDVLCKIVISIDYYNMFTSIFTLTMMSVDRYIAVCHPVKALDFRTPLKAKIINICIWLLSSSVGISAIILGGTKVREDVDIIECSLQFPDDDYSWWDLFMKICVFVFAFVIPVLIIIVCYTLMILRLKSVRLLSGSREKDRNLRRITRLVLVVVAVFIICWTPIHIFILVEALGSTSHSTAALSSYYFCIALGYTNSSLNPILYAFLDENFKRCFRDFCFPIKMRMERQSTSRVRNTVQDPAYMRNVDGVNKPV
Kappa-type opioid receptor (Cavia porcellus), sequence (P41144 whole entry): as above
Delta-type opioid receptor (Mus musculus), sequence (P32300 whole entry): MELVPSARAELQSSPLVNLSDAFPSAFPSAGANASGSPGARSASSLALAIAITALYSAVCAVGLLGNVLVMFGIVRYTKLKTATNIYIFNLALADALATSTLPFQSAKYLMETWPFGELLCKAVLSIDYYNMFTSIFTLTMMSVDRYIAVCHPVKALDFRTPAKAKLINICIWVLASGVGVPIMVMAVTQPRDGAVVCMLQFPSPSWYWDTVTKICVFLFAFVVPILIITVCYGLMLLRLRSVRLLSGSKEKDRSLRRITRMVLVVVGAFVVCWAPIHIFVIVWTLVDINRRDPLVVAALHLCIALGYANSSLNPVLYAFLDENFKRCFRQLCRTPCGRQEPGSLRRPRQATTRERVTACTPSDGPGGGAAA
Mu-type opioid receptor (Cavia porcellus), sequence (P97266 whole entry): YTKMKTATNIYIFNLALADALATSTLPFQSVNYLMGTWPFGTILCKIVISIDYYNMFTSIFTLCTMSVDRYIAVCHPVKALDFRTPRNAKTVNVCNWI
T1 sequence (P33533 whole entry): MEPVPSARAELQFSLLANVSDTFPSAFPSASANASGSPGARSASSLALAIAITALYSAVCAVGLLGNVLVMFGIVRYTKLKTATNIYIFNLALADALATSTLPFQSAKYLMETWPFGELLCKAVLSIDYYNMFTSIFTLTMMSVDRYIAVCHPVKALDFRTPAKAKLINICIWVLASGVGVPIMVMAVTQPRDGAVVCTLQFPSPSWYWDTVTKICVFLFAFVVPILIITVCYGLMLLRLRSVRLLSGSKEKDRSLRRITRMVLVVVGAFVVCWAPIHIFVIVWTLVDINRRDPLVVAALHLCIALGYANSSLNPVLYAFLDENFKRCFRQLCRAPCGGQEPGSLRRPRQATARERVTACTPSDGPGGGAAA

Structure (SMILES): Oc1ccc2c3c1O[C@H]1c4[nH]c5ccccc5c4C[C@@]4(O)[C@@H](C2)N(CC2CC2)CC[C@]314 [NALTRINDOLE]
- Ki [1]: 0.0072 nM

Structure (SMILES): O=C1[C@@H](Cc2ccccc2)C[C@@]2(O)[C@H]3Cc4ccc(O)c5c4[C@@]2(CCN3CC2CC2)[C@H]1O5
- Ki [2]: 25 nM
- Ke [3]: 1.5 nM
- Ke [4]: 21 nM

Structure (SMILES): O=C1/C(=C/c2ccccc2)C[C@@]2(O)[C@H]3Cc4ccc(O)c5c4[C@@]2(CCN3CC2CC2)[C@H]1O5 [BNTX]
- Ki [2]: 5.9 nM
- Ke [3]: 2.9 nM
- Ke [5]: 100 nM
- Ke [4]: 8.3 nM

Structure (SMILES): Oc1ccc2c3c1O[C@H]1C4(CC[C@@]5(O)[C@@H](C2)N(CC2CC2)CC[C@]315)Oc1ccccc1O4
- Ki [2]: 25 nM
- Ke [4]: 40 nM

Structure (SMILES): O=C1[C@@H]2Oc3c(O)ccc4c3[C@@]23CCN(CC2CC2)[C@H](C4)[C@]3(O)CC12Cc1ccccc1C2
- ED50 [6]: 6.9 uM mouse-1
- Ki [2]: 12.5 nM
- ED50 [7]: 0.7 uM mouse-1
- Ke [3]: 0.78 nM
- ED50 [8]: 2.8 µmol/kg
- Ki [9]: 0.047 nM
- ED50 [10]: 6.4 uM mouse-1
- Ke [4]: 4.2 nM
- Ke [11]: 105 nM
- ED50 [12]: 21.1 µmol/kg
- ED50 [13]: 12.2 µmol/kg
- ED50 [14]: 46.3 µmol/kg
- ED50 [15]: 8.6 uM mouse-1

Structure (SMILES): Oc1ccc2c3c1O[C@H]1[C@H](Nc4ccccc4)CC[C@@]4(O)[C@@H](C2)N(CC2CC2)CC[C@]314
- Ki [2]: 2.2 nM
- Ke [3]: 100 nM
- Ke [5]: 6 nM
- Ke [4]: 1.3 nM

Structure (SMILES): Oc1ccc2c3c1O[C@H]1[C@@H](Nc4ccccc4)CC[C@@]4(O)[C@@H](C2)N(CC2CC2)CC[C@]314
- Ki [2]: 2.2 nM
- Ke [3]: 8.8 nM
- Ke [5]: 100 nM
- Ke [4]: 3.2 nM

Structure (SMILES): O=C1/C(=C\c2ccccc2)C[C@@]2(O)[C@H]3Cc4ccc(O)c5c4[C@@]2(CCN3CC2CC2)[C@H]1O5
- Ki [2]: 66 nM
- Ke [3]: 24 nM
- Ke [5]: 53 nM

— ChEMBL document CHEMBL1127619, “Synthesis of naltrexone-derived delta-opioid antagonists. Role of conformation of the delta address moiety” (J Med Chem, 1994)
